Data as given in ChEMBL document CHEMBL2311527, “Synthesis of cembranoid analogues and evaluation of their potential as quorum sensing inhibitors” (Bioorg Med Chem, 2013).
The source made the active and inactive calls. The calls are words filed in the database; no cut-off is given here.

Test system: Chromobacterium violaceum
Experiment: Antibacterial activity against Chromobacterium violaceum ATCC 31532 assessed as growth inhibition at 2.5 to 30 ug/disk after 48 hrs by NCCLS disk diffusion method
Format: functional, organism-based

SMILES | growth inhibition (GI)
C=C(C)[C@@H]1CC[C@@H](C)[C@H](OC(C)=O)CC[C@H](C)CC(=O)C[C@@H](C)[C@H](OC(C)=O)C1 | inactive
C=C(C)[C@@H]1CC[C@@H](C)[C@H](O)CC[C@H](C)CC2(O)C[C@@H](C)[C@@H](C1)O2 | inactive

Test system: Chromobacterium violaceum
Experiment: Inhibition of quorum sensing system in Chromobacterium violaceum ATCC 31532 assessed as inhibition of violacein pigment production at 30 ug/disk after 48 hrs by NCCLS disk diffusion method
In short: (§1)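 Sterile 5.2 mm filter-paper disks were loaded with 30.0, 15.0, 7.5, 5.0 and 2.5 per disk from MeOH solutions and air-dried for 1 h. They were placed on trypticase soy agar spread with C. violaceum broth culture (10^6 cfu/mL, 0.5 McFarland) and incubated 48 h at 26 °C. The endpoint was the minimum amount per disk giving a colourless, opaque but viable halo, meaning violacein loss without growth inhibition. Kojic acid and Cu2O served as positive controls.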

SMILES | inhibition
C=C(C)[C@H]1CC/C(C)=C/CC[C@@]2(C)O[C@@H]2CC/C(COC(C)=O)=C\[C@@H]1OC(C)=O | inactive
C=C(C)[C@@H]1CC[C@@H](C)C(=O)CC[C@H](C)CC(=O)C[C@@H](C)[C@H](O)C1 | inactive
CC(=O)OCC12CC[C@H]3O[C@]3(C)CCC3OC3(C)CC[C@H]([C@]3(C)CO3)[C@@H](O)C1O2 (stereo not given in full) | inactive
C=C(C)[C@H]1CC/C(C)=C/CC[C@@](C)(O)[C@@H]2CC/C(=C/[C@@H]1O)CO2 | inactive
C=C(C)[C@@H]1CC[C@@H](C)[C@H](O)CC[C@@H](C)CC(=O)C[C@@H](C)[C@H](O)C1 | inactive
C=C(C)[C@H]1CC/C(C)=C/CC[C@@]2(C)O[C@@H]2CC/C(C=O)=C/[C@@H]1O | inactive
C=C(C)[C@H]1CC/C(C)=C/CC[C@@]2(C)O[C@@H]2CCC(C=O)=CC1=O | inactive
C=C(C)[C@@H]1CC[C@@H](C)C(=O)CC[C@H](C)CC2(O)C[C@@H](C)[C@@H](C1)O2 | inactive
C=C(C)[C@H]1CC/C(C)=C/CC[C@@](C)(O)[C@H](O)CC/C(CO)=C/[C@@H]1O | inactive
C=C(C)[C@H]1CC/C(C)=C/C/C=C(/C)[C@H](O)CC/C(COC(C)=O)=C/[C@@H]1O | inactive
C=C(C)[C@H]1CC/C(C)=C/CC[C@@]2(C)O[C@@H]2CC/C(CO)=C\[C@@H]1O | inactive
C=C(C)[C@H]1CC/C(C)=C/CC[C@@]2(C)O[C@@H]2CC/C(COC(C)=O)=C\[C@@H]1O | inactive
C=C(C)[C@@H]1CC[C@@H](C)[C@H](O)CC[C@@H](C)CC2(O)C[C@@H](C)[C@@H](C1)O2 | inactive
C=C(C)[C@@H]1C/C=C(\COC(C)=O)CC[C@@H](O)C(=C)CC/C=C(\C)CC1 | inactive
C=C(C)[C@@H]1C/C=C(\COC(C)=O)CC[C@@H](O)/C(C)=C\C/C=C(\C)CC1 | inactive
C=C(C)[C@H]1CC/C(C)=C/CC[C@@](C)(Cl)[C@H](O)CC/C(COC(C)=O)=C\[C@@H]1OC(C)=O | inactive
C=C(C)[C@@H]1C/C=C(/COC(C)=O)CC[C@H]2O[C@]2(C)CC/C=C(\C)CC1 | inactive
C=C(C)[C@@H]1C/C=C(\COC(C)=O)CC[C@@H](O)[C@](C)(Cl)CC/C=C(\C)CC1 | inactive
C=C(C)[C@H]1CC[C@@](C)(O)[C@H]2CCC(=C)[C@@H](CC/C(CO)=C/[C@@H]1O)O2 | inactive
C=C(C)[C@H]1CC/C(C)=C/CCC(C)C(=O)CC/C(COC)=C/[C@@H]1O (stereo not given in full) | inactive
C=C(C)[C@H]1CC[C@@](C)(I)[C@H]2CC[C@@](C)(O2)[C@@H](I)CC/C(COC(C)=O)=C/[C@@H]1O | inactive
C=C(C)[C@H]1CC/C(C)=C/CC[C@]2(C)O[C@H]1/C=C(\COC(C)=O)CC[C@H]2O | inactive

Test system: Chromobacterium violaceum
Experiment: Inhibition of quorum sensing system in Chromobacterium violaceum ATCC 31532 assessed as inhibition of violacein pigment production measured per disk after 48 hrs by NCCLS disk diffusion method
In short: as §1

SMILES | INH [µg]
C=C(C)[C@H]1C[C@H](O)/C(C)=C/CC[C@@]2(C)O[C@@H]2CC/C(COC(C)=O)=C/[C@@H]1O | 30
C=C(C)[C@H]1CC/C(C)=C/CC[C@@](C)(Cl)[C@H](O)CC/C(CO)=C/[C@@H]1O | 30
C=C(C)[C@@H]1CC[C@@H](C)[C@H](OC(C)=O)CC[C@@H](C)CC(=O)C[C@@H](C)[C@H](OC(C)=O)C1 | 15
O=c1cc(CO)occ1O | 90
C=C(C)[C@@H]1CC[C@@H](C)[C@H](OC(C)=O)CC[C@H](C)CC(=O)C[C@@H](C)[C@H](OC(C)=O)C1 | 30
C=C(C)[C@H]1CC/C(C)=C/CC[C@](C)(O)[C@H](O)CC/C(COC(C)=O)=C/[C@@H]1O | 7.5
C=C(C)[C@H]1CC/C(C)=C/CC[C@@]2(C)O[C@H]1/C=C(\CO)CC[C@H]2O | 30
C=C1CC/C=C(\C)CC[C@H](C(=C)C)[C@@H](OC(C)=O)/C=C(/COC(C)=O)CC[C@H]1O | 7.5
C=C(C)[C@@H]1CC[C@@H](C)[C@H](O)CC[C@H](C)CC2(O)C[C@@H](C)[C@@H](C1)O2 | 7.5
C=C(C)[C@H]1CC/C(C)=C/C/C=C(/C)[C@@H](O)CC/C(COC(C)=O)=C\[C@@H]1OC(C)=O | 7.5
C=C(C)[C@H]1CC/C(C)=C/CCC(C)(C=O)CC/C(COC(C)=O)=C/[C@@H]1O (stereo not given in full) | 7.5
C=C(C)[C@H]1CC/C(C)=C/CC[C@@](C)(Cl)[C@H](O)CC/C(COC(C)=O)=C/[C@@H]1O | 7.5
C=C(C)[C@H]1CC/C(C)=C/C/C=C(\C)[C@H](O)CC/C(COC(C)=O)=C\[C@@H]1OC(C)=O | 2.5
C=C(C)[C@@H]1CC[C@@H](C)[C@H](O)CC[C@H](C)CC(=O)C[C@@H](C)[C@H](O)C1 | 7.5
C=C1CC/C=C(\C)CC[C@H](C(=C)C)[C@@H](O)/C=C(\COC(C)=O)CC[C@H]1O | 7.5
C=C(C)[C@@H]1CC[C@@H](C)C(=O)CC[C@H](C)CC(=O)C[C@@H](C)[C@H](OC(C)=O)C1 | 7.5
